Assay [1] relates to Oryctolagus cuniculus. The assay is described as follows: Agonist activity at progesterone receptor in estrogen-primed immature New Zealand White rabbit assessed as stimulation of progesterone-induced endometrial transformation at 30 mg/kg, sc by McPhail assay. The assay is classed as functional, organism-based. Also on record: dose 30 mg/kg. Summed up: (§1)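 Immature rabbits primed with estrogen, dosed sc without progesterone. Endometrial transformation scored by McPhail Index.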

In the next assay the test system is Rattus norvegicus. The assay is described as follows: Antagonist activity at progesterone receptor in orally dosed ovariectomized Sprague-Dawley rat assessed as reversal of R5020-induced down-regulation of estradiol-induced increase in complement 3 mRNA expression by C3 rat uterine assay. The assay is classed as functional. Conditions: po. Summed up: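 Ovariectomized rats dosed orally (mg/kg dose response). Estrogen (E2, 0.05 mg/kg) induces complement C3 mRNA in uterus. Progestin R5020 (0.1 mg/kg) down-regulates it. Read-out is reversal of the R5020 effect, expressed as fold over asoprisnil (5 mg/kg). ED50 derived from the dose response.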

Assay [2] has as its system Oryctolagus cuniculus. Put plainly: Antagonist activity at progesterone receptor in estrogen-primed immature New Zealand White rabbit assessed as inhibition of progesterone-induced endometrial transformation at 1 mg/kg, sc by McPhail assay. The assay is classed as functional, organism-based. Also on record: dose 1 mg/kg. Summed up: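 Immature rabbits primed with estrogen, given progesterone 1 mg/kg with test compound at various sc doses. Endometrial transformation scored by McPhail Index.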

Assay [3] has as its target T1, Progesterone receptor (Homo sapiens, UniProt P06401).
T1 sequence (P06401 whole entry): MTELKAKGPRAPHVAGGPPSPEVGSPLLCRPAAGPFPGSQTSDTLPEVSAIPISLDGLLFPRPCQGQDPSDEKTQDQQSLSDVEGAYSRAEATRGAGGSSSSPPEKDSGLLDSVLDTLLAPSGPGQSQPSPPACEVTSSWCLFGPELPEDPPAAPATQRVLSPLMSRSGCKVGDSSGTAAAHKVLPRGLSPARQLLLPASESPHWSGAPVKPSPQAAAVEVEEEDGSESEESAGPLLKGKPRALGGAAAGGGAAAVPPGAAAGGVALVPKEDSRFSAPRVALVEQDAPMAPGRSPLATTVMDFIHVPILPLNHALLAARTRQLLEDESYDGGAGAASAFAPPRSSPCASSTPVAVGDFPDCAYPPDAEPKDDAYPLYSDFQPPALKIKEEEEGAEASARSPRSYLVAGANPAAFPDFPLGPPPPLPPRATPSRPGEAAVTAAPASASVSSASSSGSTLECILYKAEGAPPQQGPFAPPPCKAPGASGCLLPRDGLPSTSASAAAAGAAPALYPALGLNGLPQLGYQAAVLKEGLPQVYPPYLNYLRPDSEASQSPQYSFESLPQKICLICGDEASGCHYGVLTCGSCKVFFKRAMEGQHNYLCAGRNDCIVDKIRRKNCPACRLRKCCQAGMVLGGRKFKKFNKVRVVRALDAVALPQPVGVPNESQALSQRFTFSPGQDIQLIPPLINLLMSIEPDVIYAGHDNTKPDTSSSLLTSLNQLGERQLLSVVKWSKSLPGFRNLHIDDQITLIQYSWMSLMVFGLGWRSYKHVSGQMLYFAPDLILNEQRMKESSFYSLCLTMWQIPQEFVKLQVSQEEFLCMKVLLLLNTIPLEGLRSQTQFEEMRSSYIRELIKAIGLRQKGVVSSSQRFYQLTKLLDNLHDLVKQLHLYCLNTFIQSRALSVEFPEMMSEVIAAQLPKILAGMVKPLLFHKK
The assay is described as follows: Antagonist activity at human progesterone receptor expressed in HEK293 cells assessed as inhibition of […]-induced transcriptional activity by GRE-driven luciferase reporter gene assay. In kind it is functional, cell-based. Summed up: (§2)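 Transcription assay in HEK293 cells cotransfected with full-length human receptor. Values are geometric means of at least duplicate determinations.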
For orientation: A reporter such as luciferase makes a cellular process visible.

The target of a further assay is T2, Androgen receptor (Homo sapiens, UniProt P10275).
T2 sequence (P10275 whole entry): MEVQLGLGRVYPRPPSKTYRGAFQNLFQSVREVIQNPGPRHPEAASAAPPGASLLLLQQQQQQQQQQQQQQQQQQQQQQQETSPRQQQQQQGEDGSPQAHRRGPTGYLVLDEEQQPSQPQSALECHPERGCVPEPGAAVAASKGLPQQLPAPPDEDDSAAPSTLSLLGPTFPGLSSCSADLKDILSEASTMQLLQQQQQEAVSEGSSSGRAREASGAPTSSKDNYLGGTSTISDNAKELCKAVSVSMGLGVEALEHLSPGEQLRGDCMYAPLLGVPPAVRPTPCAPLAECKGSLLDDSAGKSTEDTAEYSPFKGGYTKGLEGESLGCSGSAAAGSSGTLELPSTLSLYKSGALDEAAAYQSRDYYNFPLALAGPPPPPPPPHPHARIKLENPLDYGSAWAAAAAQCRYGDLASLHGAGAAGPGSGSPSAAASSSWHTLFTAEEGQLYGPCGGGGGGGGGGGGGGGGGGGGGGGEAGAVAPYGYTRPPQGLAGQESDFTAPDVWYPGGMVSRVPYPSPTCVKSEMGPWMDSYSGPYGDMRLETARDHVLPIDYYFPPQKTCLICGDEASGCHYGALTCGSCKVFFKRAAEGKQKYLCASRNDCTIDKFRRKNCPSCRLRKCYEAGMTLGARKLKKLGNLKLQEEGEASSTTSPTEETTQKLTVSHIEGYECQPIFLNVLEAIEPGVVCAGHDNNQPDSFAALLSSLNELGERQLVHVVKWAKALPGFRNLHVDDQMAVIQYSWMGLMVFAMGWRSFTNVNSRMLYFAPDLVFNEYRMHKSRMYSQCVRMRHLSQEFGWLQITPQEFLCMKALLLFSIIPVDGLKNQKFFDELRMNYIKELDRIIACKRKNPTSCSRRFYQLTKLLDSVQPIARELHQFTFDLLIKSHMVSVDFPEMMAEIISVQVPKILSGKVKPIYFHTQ
The assay is described as follows: Displacement of [3H]methyltrienolone from human androgen receptor expressed in HEK293 cells. The assay is classed as cell-based.

Assay [4] has as its target T3, Progesterone receptor (Homo sapiens) (UniProt P06401).
T3 sequence (whole entry): T1 sequence (P06401 whole entry)
Put plainly: Antagonist activity at human progesterone receptor expressed in HEK293 cells assessed as inhibition of […]-induced transcriptional activity by GRE-driven luciferase reporter gene assay relative to untreated control. In kind it is functional, cell-based. Conditions: concentration not given here. Also on record: concentration or dose not given beside the values. Summed up:
as §2

Assay [5] addresses T1, Progesterone receptor. The assay is described as follows: Displacement of [3H]methyltrienolone from human progesterone receptor expressed in HEK293 cells. In kind it is cell-based. Summed up: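 Competitive binding to recombinant full-length human receptors against tritium-labelled standards. Values are geometric means of at least duplicate determinations.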
A general note: In a radioligand displacement assay an active substance lowers the binding of a labelled ligand.

For assay [6], the target named is T4, Mineralocorticoid receptor (Homo sapiens) (UniProt P08235).
T4 sequence (whole entry): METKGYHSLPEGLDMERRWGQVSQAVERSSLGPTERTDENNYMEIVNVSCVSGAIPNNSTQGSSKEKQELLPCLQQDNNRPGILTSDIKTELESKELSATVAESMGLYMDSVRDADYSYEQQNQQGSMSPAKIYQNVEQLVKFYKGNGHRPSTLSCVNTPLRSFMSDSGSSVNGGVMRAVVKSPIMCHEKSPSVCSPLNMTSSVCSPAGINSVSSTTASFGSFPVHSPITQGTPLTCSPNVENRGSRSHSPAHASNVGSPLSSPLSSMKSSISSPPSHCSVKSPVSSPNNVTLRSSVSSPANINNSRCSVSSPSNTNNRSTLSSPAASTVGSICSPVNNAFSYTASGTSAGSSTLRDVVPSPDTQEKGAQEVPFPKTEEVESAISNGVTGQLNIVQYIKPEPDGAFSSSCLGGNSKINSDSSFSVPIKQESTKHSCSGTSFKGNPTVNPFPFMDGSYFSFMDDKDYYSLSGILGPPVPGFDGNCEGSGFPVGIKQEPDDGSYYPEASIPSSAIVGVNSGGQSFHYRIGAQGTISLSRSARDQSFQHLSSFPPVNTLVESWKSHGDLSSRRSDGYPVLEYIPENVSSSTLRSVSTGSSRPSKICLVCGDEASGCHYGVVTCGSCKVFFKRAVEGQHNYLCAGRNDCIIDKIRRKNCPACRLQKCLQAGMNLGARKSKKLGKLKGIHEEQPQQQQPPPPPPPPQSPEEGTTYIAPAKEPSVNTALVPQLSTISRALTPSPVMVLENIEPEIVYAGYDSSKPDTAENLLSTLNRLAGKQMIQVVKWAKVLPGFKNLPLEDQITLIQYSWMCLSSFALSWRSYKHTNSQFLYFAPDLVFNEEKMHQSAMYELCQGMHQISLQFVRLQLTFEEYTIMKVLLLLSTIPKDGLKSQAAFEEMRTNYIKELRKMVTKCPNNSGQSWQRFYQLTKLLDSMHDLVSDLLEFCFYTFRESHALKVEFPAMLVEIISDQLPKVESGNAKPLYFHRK
The assay is described as follows: Antagonist activity at human mineralocorticoid receptor expressed in HEK293 cells assessed as inhibition of […]-induced transcriptional activity by GRE-driven luciferase reporter gene assay relative to untreated control. Conditions: concentration not given here. Also noted: concentration or dose not given beside the values. The assay is classed as functional, cell-based. Summed up:
as §2

In assay [7] the test system is Oryctolagus cuniculus. The assay is described as follows: Agonist activity at progesterone receptor in sc dosed estrogen-primed immature New Zealand White rabbit assessed as stimulation of progesterone-induced endometrial transformation by McPhail assay. The assay is classed as functional, organism-based. Summed up: as §1

Each structure is given as a SMILES string. Calls of active or inactive are those of the source. No cut-off for these calls is given here.

Four molecules from ChEMBL document CHEMBL1671834, “Novel 3-aryl indoles as progesterone receptor antagonists for uterine fibroids” (ACS Med Chem Lett, 2011) can be followed below.

A word on the ED50: it is the midpoint of the dose-response relation. What is called IC50 is the concentration that inhibits the measured activity by half. For orientation: Ki means the dissociation constant of the complex between target and ligand, obtained from inhibition or displacement. In general, inhibition refers to the share of the control response that was lost under treatment.

Consider `COC[C@]1(OC)CC[C@H]2[C@@H]3CCC4=CC(=O)CCC4=C3[C@@H](c3ccc(/C=N/O)cc3)C[C@@]21C` [ASOPRISNIL], for which the outcome in the assay with Oryctolagus cuniculus [1] and with Oryctolagus cuniculus [2] was Active. In addition, the ED50 in the assay on Rattus norvegicus worked out at 0.31 mg/kg.

As to `C[C@](c1ccc(F)cc1F)(c1c[nH]c2c(NS(C)(=O)=O)cccc12)C1CC1`, the IC50 on Progesterone receptor [3] worked out at 2020 nM. The Ki on Androgen receptor came to 676 nM; at Progesterone receptor [5] it was 1230 nM. In addition, the inhibition was determined as 94.5% in [4] and 87% in [6].

As to `C[C@@](c1ccc(F)cc1F)(c1c[nH]c2c(NS(C)(=O)=O)cccc12)C1CC1`, on Progesterone receptor [3], the IC50 came to 715 nM. The Ki at Androgen receptor is 211 nM; on Progesterone receptor [5], 464 nM. The inhibition is 89.7% in [4] and 62.9% in assay [6].

In the case of `CC#C[C@]1(O)CC[C@H]2[C@@H]3CCC4=CC(=O)CCC4=C3[C@@H](c3ccc(N(C)C)cc3)C[C@@]21C`, the result in the assay with Oryctolagus cuniculus [7] was inactive. In addition, the result in the assay with Oryctolagus cuniculus [2] was Active.
